Our source for the ED50, IC50 and Control values is ChEMBL document CHEMBL1123363, “(5-Amino-1,3-dimethyl-1H-pyrazol-4-yl)(2-fluorophenyl)methanones . A series of novel potential antipsychotic agents” (J Med Chem, 1986).

pIC50: −log10 of the molar value. Bounds are passed on as bounds.

One assay relates to Mus musculus. Briefly: Effective dose required for inhibition of locomotion/ataxia in mice administered intraperitoneally. Type of assay: functional. Conditions: ip. An outline of the steps:
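Male Swiss–Webster mice (20–30 g, unfasted), nine per dose in groups of three, dosed ip in 0.2% methocel (dose as parent compound) 1 h before testing. Ataxia was scored first on an inverted screen over 60 s as % of mice falling. […] ED50 from at least three doses.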

The target in assay [1] is Muscarinic acetylcholine receptor. The assay is described as follows: Binding affinity against muscarinic receptor in rat brain using [3H]- QNB. It is filed as tissue-based. An outline of the steps: (§1)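 Muscarinic sites in rat brain stem membranes (male Long-Evans, 150–250 g), labelled with [3H]quinuclidinyl benzilate at 0.03 nM final. Oxotremorine at 100 μM final served as the reference displacer. IC50 from four or five concentrations by nonlinear curve fitting.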

In assay [2] the target is Dopamine receptor. The assay is described as follows: Binding affinity against dopamine receptor using [3H]- haloperidol in rat brain. Type of assay: tissue-based. An outline of the steps: (§2)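 Nonspecific binding defined with (+)-butaclamol at 0.1 μM final. IC50 fitted by nonlinear curve fit from four or five concentrations in triplicate.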
The target of assay [3] is Beta-1 adrenergic receptor (Rattus norvegicus, UniProt P18090). The assay is described as follows: Binding affinity against beta-1 adrenergic receptor in rat brain using [3H]DHA. Type of assay: tissue-based. In short, it runs like this:
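β1 sites in rat cerebral cortex membranes (male Long-Evans, 150–250 g) with [3H]dihydroalprenolol at 0.5 nM final. (-)-Alprenolol at 1 μM final defined the reference. IC50 from four or five concentrations by nonlinear curve fit.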

In assay [4] the target is Beta-2 adrenergic receptor (Rattus norvegicus, UniProt P10608). Briefly: Binding affinity against beta-2 adrenergic receptor in rat brain using [3H]DHA. It is filed as tissue-based. An outline of the steps: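 β2 binding on rat cerebellum membranes (male Long–Evans rats, 150–250 g) with [3H]dihydroalprenolol, 0.5 nM final. Nonspecific binding defined with (-)-alprenolol, 1 μM final. IC50 from four or five concentrations by nonlinear curve fit.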
Beta-2 adrenergic receptor, sequence (P10608 whole entry): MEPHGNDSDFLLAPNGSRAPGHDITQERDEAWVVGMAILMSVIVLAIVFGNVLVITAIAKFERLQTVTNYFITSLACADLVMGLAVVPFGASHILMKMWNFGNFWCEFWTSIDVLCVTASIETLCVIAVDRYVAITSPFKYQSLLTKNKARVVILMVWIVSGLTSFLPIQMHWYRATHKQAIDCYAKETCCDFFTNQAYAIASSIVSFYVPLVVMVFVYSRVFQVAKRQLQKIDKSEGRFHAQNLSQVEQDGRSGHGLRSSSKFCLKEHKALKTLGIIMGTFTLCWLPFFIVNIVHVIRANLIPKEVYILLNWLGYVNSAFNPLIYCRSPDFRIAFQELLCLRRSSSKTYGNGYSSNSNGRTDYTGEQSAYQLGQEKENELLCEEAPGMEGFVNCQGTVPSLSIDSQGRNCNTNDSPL

Assay [5] has as its target Dopamine receptor. Briefly: Binding affinity against dopamine receptor in rat striatal membrane using [3H]haloperidol. Type of assay: cell membranes, Striatum. In short, it runs like this: as §2
The target of assay [6] is Dopamine receptor (Rattus norvegicus) (UniProt P25115+P19020+P30729+P18901+P61169). Briefly: Compound was tested for its effect on norepinephrine turnover in rat at dose of 10+/-250 mg/kg. It is filed as functional, organism-based. Particulars: in the assay text read “64+/-250 mg/kg” for “10+/-250 mg/kg”. In short, it runs like this:
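Male Long-Evans rats were given vehicle or agent ip 30 min before α-methyl-p-tyrosine (250 mg/kg) and killed 4 h after it. Brain NE and DA were isolated on Sephadex G-10 and measured spectrofluorometrically. Values are percent of vehicle-treated, with at least five determinations per value.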

Assay [7] addresses Muscarinic acetylcholine receptor. Briefly: Binding affinity against Muscarinic acetylcholine receptor in rat brain using [3H]- QNB. Type of assay: tissue-based. In short, it runs like this: as §1
The subject of assay [8] is Rattus norvegicus. Briefly: Compound was tested for its effect on norepinephrine turnover in rat at dose of 64 mg/kg ip. Conditions: route intraperitoneal. It is filed as functional. An outline of the steps:
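Rats were given compound or vehicle ip 30 min before α-methyl-p-tyrosine (250 mg/kg ip) and killed 4 h later. Brain NE and DA were measured spectrofluorometrically, with at least five determinations per value, and expressed as % of vehicle-treated levels ± SEM.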

For assay [9], the system named is Rattus norvegicus. The assay is described as follows: Suppression of conditional avoidance after peroral administration. It is filed as functional. Particulars: po. An outline of the steps: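 Fasted male Wistar rats (150–250 g) were trained to jump to a platform at a buzzer to avoid grid shock (1.1 mA/s). After oral dosing they were tested every 20 min for 6 h over 19 trials, 10 rats per dose, each rat used once. Peak effect was the mean of the four consecutive trials with the largest effect, computed from response latency. ED50 read graphically from at least three doses.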

In assay [10] the test system is Rattus norvegicus. Briefly: Antagonized affect on the accumulation of the brain dopamine induced by butyrolactone (GBL) at 25 mg/kg after intraperitoneal administration. Type of assay: functional. Further details: scale not given: the % may be the effect or the level left. In short, it runs like this:
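Rats received test compound ip 30 min before γ-butyrolactone (750 mg/kg ip) and were killed 1 h after GBL. Dopamine in brain minus brain stem and cerebellum (four to six rats) was measured spectrofluorometrically and expressed as % of the GBL-treated group.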

The target of assay [11] is Serotonin 1 (5-HT1) receptor (Rattus norvegicus, UniProt P28564+P30940+P19327+P28565). The assay is described as follows: Binding affinity against serotonin-1 receptor in rat brain using [3H]5-HT. It is filed as tissue-based. In short, it runs like this:
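Serotonin-1 binding in rat cortex membranes (male Long-Evans, 150–250 g) with [3H]-5-HT at 2.0 nM final. (+)-Butaclamol at 1 μM final was the reference. IC50 from four or five concentrations by nonlinear curve fit.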

Beta-1 adrenergic receptor, sequence (P18090 whole entry): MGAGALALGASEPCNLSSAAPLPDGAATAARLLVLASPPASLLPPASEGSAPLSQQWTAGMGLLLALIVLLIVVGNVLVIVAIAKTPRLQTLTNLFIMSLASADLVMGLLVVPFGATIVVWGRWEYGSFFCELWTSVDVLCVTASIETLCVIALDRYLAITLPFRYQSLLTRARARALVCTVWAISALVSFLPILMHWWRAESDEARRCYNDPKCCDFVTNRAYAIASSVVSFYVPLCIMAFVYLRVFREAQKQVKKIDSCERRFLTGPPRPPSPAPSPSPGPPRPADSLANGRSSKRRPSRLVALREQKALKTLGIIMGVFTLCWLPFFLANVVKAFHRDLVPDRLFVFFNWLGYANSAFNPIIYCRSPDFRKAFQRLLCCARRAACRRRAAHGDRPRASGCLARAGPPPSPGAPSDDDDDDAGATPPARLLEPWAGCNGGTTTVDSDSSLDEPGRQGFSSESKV

As usually defined, the ED50 is the dose at which the effect has come halfway, by size or by number of responders. As a reminder, the IC50 is the concentration at which inhibition is half-maximal. In turn, `Cc1nn(C)c(N)c1C(=O)c1ccccc1F` returned an ED50 in the assay with Mus musculus of 8 mg/kg. The compound also had an IC50 in assay [1] greater than 10 µM.
The compound `CCN(CC)CC(=O)Nc1c(C(=O)c2ccccc2F)c(C)nn1C` displayed an IC50 on Dopamine receptor [2] greater than 10 µM.
Broadly, the pIC50 is the negative decadic logarithm of the IC50, by convention in mol/L. Take `Cc1nn(C)c(NC(=O)CNCCCN2CCCCC2C)c1C(=O)c1ccccc1F` (configuration not stated): the pIC50 in assay [3] and in assay [4] was less than 5.00 in each case. Further, the IC50 (at Dopamine receptor [5]; in assay [7]; in assay [11]) was greater than 10 µM throughout. Further, the Control is 53.7% in assay [6], 102.8% in the assay with Rattus norvegicus [8] and 91.2% in the assay on Rattus norvegicus [10]. This compound registered an ED50 in the assay with Rattus norvegicus [9] of 43 mg/kg.
